From ChEMBL document CHEMBL1143257, “Structure-activity relationships of novel HIV-1 protease inhibitors containing the 3-amino-2-chlorobenzoyl-allophenylnorstatine structure” (Bioorg Med Chem, 2008)
pEC50, pIC50, pKi: −log10 of the molar value.

What was measured:
[1] = test system: Human immunodeficiency virus 1; experiment: Antiviral activity against HIV1 3B; assay type: functional, organism-based; details: Human immunodeficiency virus 1, 3B
[2] = test system: Human immunodeficiency virus 1; experiment: Antiviral activity against HIV1 3B in presence of 50% human serum; assay type: functional, organism-based; details: Human immunodeficiency virus 1, 3B
[3] = AUC in Beagle dog at 15 mg/kg, po; assay type: ADME, organism-based, Canis lupus familiaris; parameters: dose 15 mg/kg, route oral; details: plasma
[4] = Cmax in Beagle dog at 15 mg/kg, po; assay type: ADME, organism-based, Canis lupus familiaris; parameters: dose 15 mg/kg, route oral; details: in vivo
[5] = Tmax in Beagle dog at 15 mg/kg, po; assay type: ADME, organism-based, Canis lupus familiaris; parameters: dose 15 mg/kg, route oral; details: in vivo
[6] = Volume of distribution at steady state in Beagle dog at 15 mg/kg, iv; assay type: ADME, organism-based, Canis lupus familiaris; parameters: dose 15 mg/kg, route intravenous; details: in vivo, read-out: Vdss
[7] = Plasma clearance in Beagle dog at 15 mg/kg, iv; assay type: ADME, organism-based, Canis lupus familiaris; parameters: dose 15 mg/kg, route intravenous
[8] = Oral bioavailability in Beagle dog at 15 mg/kg; assay type: ADME, organism-based, Canis lupus familiaris; details: in vivo
[9] = Plasma concentration in Beagle dog at 15 mg/kg, po after 12 hrs; assay type: ADME, organism-based, Canis lupus familiaris; parameters: dose 15 mg/kg, route oral
[10] = AUC in Beagle dog at 15 mg/kg, po co-administered with 7.5 mg/kg of ritonavir, po; assay type: ADME, organism-based, Canis lupus familiaris; details: plasma
[11] = test system: Human immunodeficiency virus 1; experiment: Ratio of EC50 for HIV1 mutant strain 5 to EC50 for wild type HIV1; assay type: functional
[12] = test system: Human immunodeficiency virus 1; experiment: Ratio of EC50 for HIV1 mutant strain 6 to EC50 for wild type HIV1; assay type: functional
[13] = test system: Human immunodeficiency virus 1; experiment: Ratio of EC50 for HIV1 mutant strain 7 to EC50 for wild type HIV1; assay type: functional
How it was run: (§1)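 PhenoSense phenotypic assay. Strain 7 protease mutations include T4A, L10I, K20R, L23I, L33F, E35D, M36I, K43T, M46L. EC50 in µM. Fold change is versus the wild-type EC50.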

[14] = Metabolic stability in human liver microsomes assessed as compound remaining at 5 uM in presence of NADPH by RP-HPLC; assay type: ADME, Microsome; details: read-out: Stability
How it was run: (§2)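 Test drug at 5 µM incubated with liver microsomes (0.5 mg/ml) plus cofactor (1 mM NADPH or 5 mM UDPGA) at 37 °C for 30 min. Residual drug measured by RP-HPLC. Values are the mean percent remaining of duplicates.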

[15] = Metabolic stability in human liver microsomes assessed as compound remaining at 5 uM in presence of UDPGA by RP-HPLC; assay type: ADME, Microsome; details: read-out: Stability; how it was run: as §2
Protease = Protease (Human immunodeficiency virus 1, UniProt Q9YQ12); experiment: Inhibition of HIV1 protease
[16] = Cmax in Beagle dog at 15 mg/kg, po co-administered with 7.5 mg/kg of ritonavir, po; assay type: ADME, organism-based, Canis lupus familiaris; parameters: dose 15 mg/kg, route oral; details: in vivo
[17] = Tmax in Beagle dog at 15 mg/kg, po co-administered with 7.5 mg/kg of ritonavir, po; assay type: ADME, organism-based, Canis lupus familiaris; details: in vivo
[18] = Plasma concentration in Beagle dog at 15 mg/kg, po after 12 hrs co-administered with 7.5 mg/kg of ritonavir, po; assay type: ADME, organism-based, Canis lupus familiaris
Liver [19] = experiment: Metabolic stability in dog liver microsomes assessed as compound remaining in presence of NADPH by RP-HPLC; assay type: ADME, Canis lupus familiaris, Microsome; how it was run: as §2
Liver [20] = experiment: Metabolic stability in dog liver microsomes assessed as compound remaining in presence of UDPGA by RP-HPLC; assay type: ADME, Canis lupus familiaris, Microsome; how it was run: as §2
[21] = Metabolic stability in rat liver microsomes assessed as compound remaining at 5 uM by RP-HPLC; assay type: ADME, Microsome; details: read-out: Stability; how it was run: as §2
[22] = Metabolic stability in rat liver microsomes assessed as compound remaining at 5 uM in presence of 0.5 uM ritonavir by RP-HPLC; assay type: ADME, Microsome; details: with ritonavir 0.5 uM, read-out: Stability
[23] = Metabolic stability in rat liver microsomes assessed as compound remaining at 5 uM in presence of 2.5 uM ritonavir by RP-HPLC; assay type: ADME, Microsome; details: with ritonavir 2.5 uM, read-out: Stability
[24] = Metabolic stability in dog liver microsomes assessed as compound remaining at 5 uM by RP-HPLC; assay type: ADME, Canis lupus familiaris, Microsome; details: read-out: Stability; how it was run: as §2
[25] = Metabolic stability in dog liver microsomes assessed as compound remaining at 5 uM in presence of 0.5 uM ritonavir by RP-HPLC; assay type: ADME, Canis lupus familiaris, Microsome; details: with ritonavir 0.5 uM, read-out: Stability
[26] = Metabolic stability in dog liver microsomes assessed as compound remaining at 5 uM in presence of 2.5 uM ritonavir by RP-HPLC; assay type: ADME, Canis lupus familiaris, Microsome; details: with ritonavir 2.5 uM, read-out: Stability
[27] = Metabolic stability in human liver microsomes assessed as compound remaining at 5 uM by RP-HPLC; assay type: ADME, Microsome; details: read-out: Stability; how it was run: as §2
[28] = Metabolic stability in human liver microsomes assessed as compound remaining at 5 uM in presence of 0.5 uM ritonavir by RP-HPLC; assay type: ADME, Microsome; details: with ritonavir 0.5 uM, read-out: Stability
[29] = Metabolic stability in human liver microsomes assessed as compound remaining at 5 uM in presence of 2.5 uM ritonavir by RP-HPLC; assay type: ADME, Microsome; details: with ritonavir 2.5 uM, read-out: Stability
[30] = test system: Human immunodeficiency virus 1; experiment: Antiviral activity against wild type HIV1; assay type: functional, organism-based
[31] = test system: Human immunodeficiency virus 1; experiment: Antiviral activity against HIV1 mutant strain 1; assay type: functional, organism-based
How it was run: (§3)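 PhenoSense phenotypic susceptibility assay on multi-drug-resistant clinical HIV-1 protease variant strains, run in parallel with a wild-type reference. EC50 read in µM. Fold change is mutant EC50 divided by wild-type EC50.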

[32] = test system: Human immunodeficiency virus 1; experiment: Antiviral activity against HIV1 mutant strain 2; assay type: functional, organism-based
How it was run: (§4)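 PhenoSense phenotypic assay. Strain 2 protease carries L10I, G16A, K45V, F53L, I54V, K55N, D60E, L63P, A71V, I72K, V77I, V82F, I84V, L90M, I93L. EC50 in µM. Fold change is versus the wild-type EC50.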

[33] = test system: Human immunodeficiency virus 1; experiment: Antiviral activity against HIV1 mutant strain 3; assay type: functional, organism-based
[34] = test system: Human immunodeficiency virus 1; experiment: Antiviral activity against HIV1 mutant strain 4; assay type: functional, organism-based
[35] = test system: Human immunodeficiency virus 1; experiment: Antiviral activity against HIV1 mutant strain 5; assay type: functional, organism-based
[36] = test system: Human immunodeficiency virus 1; experiment: Antiviral activity against HIV1 mutant strain 6; assay type: functional, organism-based
[37] = test system: Human immunodeficiency virus 1; experiment: Antiviral activity against HIV1 mutant strain 7; assay type: functional, organism-based; how it was run: as §1
[38] = test system: Human immunodeficiency virus 1; experiment: Ratio of EC50 for HIV1 mutant strain 1 to EC50 for wild type HIV1; assay type: functional; how it was run: as §3
[39] = test system: Human immunodeficiency virus 1; experiment: Ratio of EC50 for HIV1 mutant strain 2 to EC50 for wild type HIV1; assay type: functional; how it was run: as §4
[40] = test system: Human immunodeficiency virus 1; experiment: Ratio of EC50 for HIV1 mutant strain 3 to EC50 for wild type HIV1; assay type: functional
[41] = test system: Human immunodeficiency virus 1; experiment: Ratio of EC50 for HIV1 mutant strain 4 to EC50 for wild type HIV1; assay type: functional
[42] = test system: Human immunodeficiency virus 1; experiment: Antiviral activity against multidrug resistant HIV1; assay type: functional, organism-based; how it was run: as §3

Sequence of Protease (Q9YQ12 whole entry): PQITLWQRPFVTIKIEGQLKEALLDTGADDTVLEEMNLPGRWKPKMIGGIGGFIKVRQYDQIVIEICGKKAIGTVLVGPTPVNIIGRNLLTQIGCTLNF

## COc1cccc(C[C@H](NC(=O)c2cccc(N)c2Cl)[C@H](O)C(=O)N2CSC(C)(C)[C@H]2C(=O)NCc2c(C)cccc2C)c1
[1]
  pEC50: 8.40
[2]
  pEC50: 8.22
[3]
  AUC: 15.6 µM·h
[4]
  Cmax: 2800 nM
[5]
  Tmax: 2 h
[6]
  Vd: 1.3 L/kg
[7]
  clearance: 18.3 mL/min/kg
[8]
  bioavailability: 71%
[9]
  concentration at 12 h: 130 nM
[10]
  AUC: 52.8 µM·h
[11]
  Ratio EC50: 38
[12]
  Ratio EC50: 17
[13]
  Ratio EC50: 7
[14]
  remaining at 5 µM: 64%
[15]
  remaining at 5 µM: > 95%
Protease
  pKi: 9.87
[16]
  Cmax: 5300 nM
[17]
  Tmax: 3 h
[18]
  concentration at 12 h: 2950 nM
Liver [19]
  Stability: 47%
Liver [20]
  Stability: > 95%
[21]
  remaining at 5 µM: 21%
[22]
  remaining at 5 µM: 41%
[23]
  remaining at 5 µM: 55%
[24]
  remaining at 5 µM: 36%
[25]
  remaining at 5 µM: 90%
[26]
  remaining at 5 µM: > 95%
[27]
  remaining at 5 µM: 49%
[28]
  remaining at 5 µM: 93%
[29]
  remaining at 5 µM: > 95%
[30]
  pEC50: 8.25
[31]
  pEC50: 6.82
[32]
  pEC50: 6.97
[33]
  pEC50: 6.91
[34]
  pEC50: 7.66
[35]
  pEC50: 6.67
[36]
  pEC50: 7.02
[37]
  pEC50: 7.38
[38]
  Ratio EC50: 27
[39]
  Ratio EC50: 19
[40]
  Ratio EC50: 22
[41]
  Ratio EC50: 4
[42]
  pIC50: 7.66
